Laboratory results published in ChEMBL document CHEMBL1150397, “Towards the first inhibitors of trihydroxynaphthalene reductase from Curvularia lunata: synthesis of artificial substrate, homology modelling and initial screening” (Bioorg Med Chem, 2008).
The source made the active and inactive calls. No cut-off for these calls is given here.

Target: not listed separately
Test: (§1) Inhibition of recombinant Curvularia lunata trihydroxynaphthalene reductase
Conditions: not given
Procedure, shortened: (§2)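 GST-fusion 3HNR from C. lunata expressed in E. coli BL21-AI, bound on glutathione-Sepharose, thrombin-cleaved, purity checked by SDS-PAGE. Initial rates of DDBO oxidation with NADP+ reduction followed at 340 nm (NADPH absorbance), 25 °C. Conditions: 0.2 µM enzyme, 100 µM DDBO, 500 µM coenzyme, 100 mM phosphate pH 7.0, 1% final DMF. Compounds screened at 100 µM; IC50 determined over 5–200 µM where screening inhibition exceeded 35%.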
`O=C1CC(=O)c2ccccc21` gave an IC50 of 66 µM. Compound `CCOC(=O)c1cc(=O)c2cc(C)cc([N+](=O)[O-])c2o1` has an IC50 of 167 µM. For `O=C(O)Cc1ccccc1Nc1c(Cl)cccc1Cl` [DICLOFENAC SODIUM], the IC50 was 108 µM. `CCOC(=O)c1cc(=O)c2cc(C)ccc2o1` gave an IC50 of 120 µM. Compound `CCc1cccc2c3c([nH]c12)C(CC)(CC(=O)O)OCC3` (configuration not stated) [ETODOLAC] has an IC50 of 17 µM. With `COc1ccc2cc(CCC(C)=O)ccc2c1` [NABUMETONE] the IC50 was 111 µM.

System: Curvularia lunata
Test: as §1
Conditions: not given
Procedure, shortened: as §2
For `CC(=O)Nc1ccc(O)cc1`, the Activity was “inactive”. For `CC(C)Cc1ccc(C(C)C(=O)O)cc1` (configuration not stated), the Activity was “inactive”. For `CCOc1ccc(NC(C)=O)cc1`, the Activity was “inactive”. For `CC(C(=O)O)c1cccc(C(=O)c2ccccc2)c1` (configuration not stated), the Activity was “inactive”.

Same assay, conditions: concentration not given here
For `COc1ccc2cc([C@H](C)C(=O)O)ccc2c1`, the inhibition was 9%. `Cc1ccc(-c2cc(C(F)(F)F)nn2-c2ccc(S(N)(=O)=O)cc2)cc1` gave an inhibition of 17%.
